Source: publication PMC10092221 (Journal of Clinical Pharmacology, 2022)

Legend:
[1] = itraconazole 200 mg daily; cited from earlier work
[2] = Capmatinib/CMN288 pharmacokinetics, inhibition cohort; type: in vivo, human (healthy subjects); conditions: inhibition cohort, healthy subjects, plasma
Outline: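 Inhibition cohort of healthy subjects (n = 27): a single fasted oral 200 mg dose on day 1, then a 4-day washout. Itraconazole 200 mg was given daily on days 5–14, and 200 mg test compound was dosed 1 h after the sixth itraconazole dose (day 10). Plasma was sampled serially to 96 h after each dose and assayed by validated LC-MS/MS (LLOQ ≈1.0 ng/mL). Test/reference ratios are antilogged point estimates with 2-sided 90%CIs.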

[3] = Capmatinib/CMN288 pharmacokinetics, induction cohort; type: in vivo, human (healthy subjects); conditions: induction cohort, healthy subjects, plasma
Outline: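 Healthy subjects (induction cohort, n = 26) received a single fasted oral 400 mg dose on day 1, then a 4-day washout. Rifampicin 600 mg was given daily on days 5–13, with 400 mg test compound coadministered with the sixth dose on day 10. Serial plasma was drawn to 72 h after each dose and frozen <–70°C. Parent and metabolite were measured by validated LC-MS/MS (LLOQ ≈1.0 ng/mL). Ratios are antilogged 90%CIs.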

[4] = single oral capmatinib 200 mg + itraconazole 200 mg/day
[5] = single oral capmatinib 200 mg alone
[6] = single oral capmatinib 400 mg + rifampicin 600 mg/day
[7] = single oral capmatinib 400 mg alone

SMILES: Cc1nnc2n1-c1ccc(Cl)cc1C(c1ccccc1Cl)=NC2 [triazolam]
- Increase in exposure with itraconazole regimen [1]: 27 fold

SMILES: CNC(=O)c1ccc(-c2nn3c(Cc4ccc5ncccc5c4)cnc3[nH]c2=O)cc1F [CMN288]
- CMN288 AUCinf, geometric mean (geometric CV%) [2, 4]: 4290 (42.3) ng · h/mL
- CMN288 AUCinf, mean (CV%) [2, 4]: 4600 (35.7) ng · h/mL
- CMN288 AUClast, geometric mean (geometric CV%) [2, 4]: 4260 (43.2) ng · h/mL
- CMN288 AUClast, mean (CV%) [2, 4]: 4570 (36.0) ng · h/mL
- CMN288 Cmax, geometric mean (geometric CV%) [2, 4]: 590 (63.8) ng/mL
- CMN288 Cmax, mean (CV%) [2, 4]: 682 (50.8) ng/mL
- CMN288 tmax, median (range) [2, 4]: 2.00 (0.983–4.01) h
- MR (AUCinf), metabolite-to-parent drug ratio, mean (CV%) [2, 4]: 0.572 (25.1)
- MR (AUClast), metabolite-to-parent drug ratio, mean (CV%) [2, 4]: 0.570 (25.6)
- MR (Cmax), metabolite-to-parent drug ratio, mean (CV%) [2, 4]: 0.462 (29.2)
- CMN288 AUCinf, geometric mean (geometric CV%) [2, 5]: 3640 (36.6) ng · h/mL
- CMN288 AUCinf, mean (CV%) [2, 5]: 3870 (35.5) ng · h/mL
- CMN288 AUClast, geometric mean (geometric CV%) [2, 5]: 3580 (37.6) ng · h/mL
- CMN288 AUClast, mean (CV%) [2, 5]: 3810 (36.2) ng · h/mL
- CMN288 Cmax, geometric mean (geometric CV%) [2, 5]: 665 (48.7) ng/mL
- CMN288 Cmax, mean (CV%) [2, 5]: 736 (47.0) ng/mL
- CMN288 tmax, median (range) [2, 5]: 1.01 (0.968–6.02) h
- MR (AUCinf), metabolite-to-parent drug ratio, mean (CV%) [2, 5]: 0.699 (25.4)
- MR (AUClast), metabolite-to-parent drug ratio, mean (CV%) [2, 5]: 0.685 (27.5)
- MR (Cmax), metabolite-to-parent drug ratio, mean (CV%) [2, 5]: 0.533 (30.5)
- CMN288 AUCinf, geometric mean (geometric CV%) [3, 6]: 5110 (31.9) ng · h/mL
- CMN288 AUCinf, mean (CV%) [3, 6]: 5360 (32.1) ng · h/mL
- CMN288 AUClast, geometric mean (geometric CV%) [3, 6]: 5070 (32.3) ng · h/mL
- CMN288 AUClast, mean (CV%) [3, 6]: 5320 (32.5) ng · h/mL
- CMN288 Cmax, geometric mean (geometric CV%) [3, 6]: 1570 (39.8) ng/mL
- CMN288 Cmax, mean (CV%) [3, 6]: 1690 (38.1) ng/mL
- CMN288 tmax, median (range) [3, 6]: 0.998 (0.924–3.00) h
- MR (AUCinf), metabolite-to-parent drug ratio, mean (CV%) [3, 6]: 1.37 (26.0)
- MR (AUClast), metabolite-to-parent drug ratio, mean (CV%) [3, 6]: 1.35 (25.0)
- MR (Cmax), metabolite-to-parent drug ratio, mean (CV%) [3, 6]: 1.17 (28.9)
- CMN288 AUCinf, geometric mean (geometric CV%) [3, 7]: 7420 (28.4) ng · h/mL
- CMN288 AUCinf, mean (CV%) [3, 7]: 7710 (30.1) ng · h/mL
- CMN288 AUClast, geometric mean (geometric CV%) [3, 7]: 7310 (28.4) ng · h/mL
- CMN288 AUClast, mean (CV%) [3, 7]: 7600 (30.2) ng · h/mL
- CMN288 Cmax, geometric mean (geometric CV%) [3, 7]: 1500 (41.4) ng/mL
- CMN288 Cmax, mean (CV%) [3, 7]: 1610 (39.2) ng/mL
- CMN288 tmax, median (range) [3, 7]: 0.994 (0.957–3.00) h
- MR (AUCinf), metabolite-to-parent drug ratio, mean (CV%) [3, 7]: 0.634 (25.2)
- MR (AUClast), metabolite-to-parent drug ratio, mean (CV%) [3, 7]: 0.627 (25.1)
- MR (Cmax), metabolite-to-parent drug ratio, mean (CV%) [3, 7]: 0.492 (30.8)
